Laboratory results taken from ChEMBL document CHEMBL1177721, “Cytotoxicity of artesunic acid homo- and heterodimer molecules toward sensitive and multidrug-resistant CCRF-CEM leukemia cells” (J Med Chem, 2010).
Calls of active or inactive are those of the source. The calls are words filed in the database; no cut-off is given here.

Columns and labels:
Format in all cases: functional, cell-based
CCRF-CEM = experiment: Cytotoxicity against human CCRF-CEM by XTT assay
Procedure, shortened: (§1)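 XTT (tetrazolium cleavage by cellular dehydrogenases to formazan) read on plate reader. Cells kept in RPMI-1640 with 10% heat-inactivated FCS, 1% penicillin/streptomycin, 37 °C, 5% CO2. CEM/ADR5000 pulsed with 5000 ng/mL doxorubicin for 3 days every other week to keep P-glycoprotein overexpression. IC50 from dose-response curves, mean ± SD of two to three independent experiments, three parallel measurements each.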

ADR5000 cell line [1] = experiment: Cytotoxicity against human CEM/ADR5000 by XTT assay; procedure, shortened: as §1
ADR5000 cell line [2] = experiment: Cell cycle arrest in human CEM/ADR5000 cells assessed as accumulation at G0/G1 phase 1 ug/ml after 48 hrs using propidium iodide staining by flow cytometry
ADR5000 cell line [3] = experiment: Induction of apoptosis in human CEM/ADR5000 cells at 2 ug/mL after 48 hrs using propidium iodide staining by flow cytometry
ADR5000 cell line [4] = experiment: Increase in ROS generation in human CEM/ADR5000 cells at 0 001 ug/ml after 24 hrs using 2',7'-dichlorodihydrofluoresceine diacetate staining by flow cytometry
Procedure, shortened: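 Intracellular ROS measured by H2DCFDA staining and flow cytometry. Cells at 5 × 10^5 cells/mL exposed to a range of concentrations, sampled at 6, 24, 48 and 72 h. Fluorescence histograms overlaid on untreated controls. Levels normalised to the median of three nontreated controls.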

ADR5000 cell line [5] = experiment: Cell cycle arrest in human CEM/ADR5000 cells assessed as accumulation at G0/G1 phase 10 ug/ml after 48 hrs using propidium iodide staining by flow cytometry
Procedure, shortened: (§2)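 Nicoletti assay: cells were stained with propidium iodide and read by flow cytometry, counting 10 000 cells per sample. Cells were grown in RPMI-1640 with 10% heat-inactivated FCS and 1% penicillin/streptomycin at 37 °C under 5% CO2. To keep P-glycoprotein overexpressed, CEM/ADR5000 cells were given 5000 ng/mL doxorubicin for 3 days every other week.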

ADR5000 cell line [6] = experiment: Cell cycle arrest in human CEM/ADR5000 cells assessed as accumulation at G2/M phase 0.01 ug/ml after 48 hrs using propidium iodide staining by flow cytometry; procedure, shortened: as §2
ADR5000 cell line [7] = experiment: Increase in ROS generation in human CEM/ADR5000 cells at 0 01 ug/ml after 72 hrs using 2',7'-dichlorodihydrofluoresceine diacetate staining by flow cytometry
ADR5000 cell line [8] = experiment: Induction of apoptosis in human CEM/ADR5000 cells at 1 ug/mL after 24 hrs using propidium iodide staining by flow cytometry; procedure, shortened: as §2
ADR5000 cell line [9] = experiment: Increase in ROS generation in human CEM/ADR5000 cells at 1 ug/ml after 6 hrs 2',7'-dichlorodihydrofluoresceine diacetate staining by flow cytometry

| SMILES | IC50 (CCRF-CEM) | IC50 (ADR5000 cell line [1]) | also measured |
| --- | --- | --- | --- |
| C[C@H]1[C@H](OC(=O)CCC(=O)NCCCNC(=O)CCC(=O)O[C@@H]2O[C@@H]3O[C@@]4(C)CC[C@H]5[C@H](C)CC[C@@H]([C@H]2C)[C@@]35OO4)O[C@@H]2O[C@@]3(C)CC[C@H]4[C@H](C)CC[C@@H]1[C@@]24OO3 | 1.2 µM | 0.2 µM | Activity (ADR5000 cell line [2]): Active; Activity (ADR5000 cell line [3]): Active; Activity (ADR5000 cell line [4]): Active |
| C=C(C)[C@@H]1CC[C@]2(COC(C)=O)CC[C@]3(C)[C@H](CC[C@@H]4[C@@]5(C)CC[C@H](OC(=O)CCC(=O)O[C@@H]6O[C@@H]7O[C@@]8(C)CC[C@H]9[C@H](C)CC[C@@H]([C@H]6C)[C@@]79OO8)C(C)(C)[C@@H]5CC[C@]43C)[C@@H]12 | 31.9 µM | 20.8 µM |  |
| C=C(C)[C@@H]1CC[C@]2(COC(=O)CCC(=O)O[C@@H]3O[C@@H]4O[C@@]5(C)CC[C@H]6[C@H](C)CC[C@@H]([C@H]3C)[C@@]46OO5)CC[C@]3(C)[C@H](CC[C@@H]4[C@@]5(C)CC[C@H](O)C(C)(C)[C@@H]5CC[C@]43C)[C@@H]12 | 9.7 µM | 11.9 µM |  |
| C=C(C)[C@@H]1CC[C@]2(COC(=O)CCC(=O)O[C@@H]3O[C@@H]4O[C@@]5(C)CC[C@H]6[C@H](C)CC[C@@H]([C@H]3C)[C@@]46OO5)CC[C@]3(C)[C@H](CC[C@@H]4[C@@]5(C)CC[C@H](OC(=O)CCC(=O)O[C@@H]6O[C@@H]7O[C@@]8(C)CC[C@H]9[C@H](C)CC[C@@H]([C@H]6C)[C@@]79OO8)C(C)(C)[C@@H]5CC[C@]43C)[C@@H]12 | 42.9 µM | 42.1 µM |  |
| C[C@@H]1CC[C@H]2[C@@H](C)C(=O)O[C@@H]3O[C@@]4(C)CC[C@@H]1[C@]32OO4 [ARTEMISININ] | 36.9 µM | 26.9 µM |  |
| C[C@H]1[C@H](OC(=O)CCC(=O)O)O[C@@H]2O[C@@]3(C)CC[C@H]4[C@H](C)CC[C@@H]1[C@@]24OO3 [ARTESUNATE] | 1.8 µM | 1.2 µM | Activity (ADR5000 cell line [5]): Active; Activity (ADR5000 cell line [6]): Active; Activity (ADR5000 cell line [3]): Active; Activity (ADR5000 cell line [7]): Active |
| C=C(C)[C@@H]1CC[C@]2(CO)CC[C@]3(C)[C@H](CC[C@@H]4[C@@]5(C)CC[C@H](O)C(C)(C)[C@@H]5CC[C@]43C)[C@@H]12 [BETULIN] | 50.8 µM | 56.5 µM |  |
| COc1cccc2c1C(=O)c1c(O)c3c(c(O)c1C2=O)C[C@@](O)(C(=O)CO)C[C@@H]3O[C@H]1C[C@H](N)[C@H](O)[C@H](C)O1 [DOXORUBICIN] | 0.0369 µM | > 5.2 µM | Activity (ADR5000 cell line [8]): Active; Activity (ADR5000 cell line [9]): inactive |
